This note sets out measurements from ChEMBL document CHEMBL1147932, “Design, synthesis, and biological activities of novel Ligustrazine derivatives” (Bioorg Med Chem, 2007).

Test [1] relates to Plasma. Briefly: Inhibition of ADP-induced platelet aggregation in rabbit plasma at 200 uM. It counts as functional, Oryctolagus cuniculus. On the set-up: scale not given: the % may be the effect or the level left. A digest of the protocol: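 Rabbit blood anticoagulated with 3.8% trisodium citrate, with ADP as inducer; blank and ADP-control cuvettes included. Platelet-rich plasma was taken from the supernatant after 270 g/5 min. Platelet-poor plasma came from re-spinning at 1000 g/10 min. Aggregation was read on an aggregometer and reported as mean platelet aggregation rate (A%), n = 6.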

The test system of test [2] is ECV-304. Briefly: Protection of hydrogen peroxide-induced damage in ECV304 cells. It counts as functional, cell-based. The following applies: Homo sapiens.

SMILES strings stand for the structures.

In test [1], `Cc1nc(C)c(CN2CCN(Cc3cccc(Cl)c3)CC2)nc1C` gave an Activity of 10.56%. Moreover, the EC50 in test [2] was 503 µM.
The corresponding values for `Cc1nc(C)c(CN2CCN(Cc3ccc(Cl)cc3)CC2)nc1C` are 12.31% and 339 µM.
On the same counts, the results for `Cc1nc(C)c(CN2CCN(Cc3ccc(Cl)cc3Cl)CC2)nc1C` are 5.7% and 424 µM.
The corresponding values for `Cc1nc(C)c(CN2CCN(Cc3ccccc3Br)CC2)nc1C` are 7.68% and 784 µM.
As to `Cc1nc(C)c(CN2CCN(Cc3ccc(Br)cc3)CC2)nc1C`, in test [1], the Activity is on record as 13.26%. The response in test [2] was half-maximal at 845 µM (EC50).
On the same counts, the results for `Cc1nc(C)c(CN2CCN(Cc3cccc(C#N)c3)CC2)nc1C` are 14.19% and 1110 µM.
The compound `Cc1nc(C)c(CN2CCN(Cc3ccc(C#N)cc3)CC2)nc1C` had an Activity in test [1] of 11.37%. Moreover, the EC50 in test [2] is 417 µM.
On the same counts, the results for `Cc1nc(C)c(CN2CCN(Cc3ccc([N+](=O)[O-])cc3)CC2)nc1C` are 14.22% and 299 µM.
On the same counts, the results for `Cc1nc(C)c(CN2CCN(c3ccccc3)CC2)nc1C` are 21.43% and 665 µM.
The corresponding values for `Cc1nc(C)c(CN2CCNCC2)nc1C` are 11.36% and 481 µM.
In the case of `Cc1nc(C)c(CN2CCN(C/C=C/c3ccccc3)CC2)nc1C`, the Activity in test [1] worked out at 8.36%. This compound gave an EC50 in test [2] of 428 µM.
On the same counts, the results for `Cc1nc(C)c(CN2CCN(C(c3ccccc3)c3ccccc3)CC2)nc1C` are 9.88% and 218 µM.
In test [1], `Cc1nc(C)c(CN2CCN(C(c3ccc(F)cc3)c3ccc(F)cc3)CC2)nc1C` displayed an Activity of 6.32%. In test [2], this compound had an EC50 of 223 µM.
The corresponding values for `Cc1nc(C)c(CN2CCN(C(c3ccccc3)c3ccc(Cl)cc3)CC2)nc1C` (stereo unspecified) are 5.19% and 253 µM.
The corresponding values for `Cc1nc(C)c(CN2CCN(Cc3nc(C)c(C)nc3C)CC2)nc1C` are 19.36% and 311 µM.
`Cc1nc(C)c(CN2CCN(Cc3ccccc3)CC2)nc1C`: the Activity in test [1] is 9.06%. The compound also showed an EC50 in test [2] of 246 µM.
The corresponding values for `Cc1ccc(CN2CCN(Cc3nc(C)c(C)nc3C)CC2)cc1` are 17.69% and 328 µM.
The corresponding values for `CCc1ccc(CN2CCN(Cc3nc(C)c(C)nc3C)CC2)cc1` are 13.56% and 375 µM.
In test [1], `Cc1nc(C)c(CN2CCN(Cc3ccc(C(C)(C)C)cc3)CC2)nc1C` registered an Activity of 15.32%. Further, in test [2], the EC50 was 431 µM.
On the same counts, the results for `Cc1nc(C)c(CN2CCN(Cc3ccccc3C#N)CC2)nc1C` are 12.16% and 637 µM.
On the same counts, the results for `Cc1nc(C)c(CN2CCN(CCc3ccccc3)CC2)nc1C` are 9.77% and 542 µM.
The corresponding values for `Cc1nc(C)c(CN2CCN(Cc3ccccc3Cl)CC2)nc1C` are 9.67% and 405 µM.
The compound `Cc1nc(C)c(C)nc1C` [LIGUSTRAZINE] gave an Activity in test [1] of 7.86%. This compound yielded an EC50 in test [2] of 452 µM.
